Measurements pooled from the literature.
Protocols differ between the studies behind these lines.
Target: Inhibitor of nuclear factor kappa-B kinase subunit alpha (CHUK, Homo sapiens, UniProt O15111)
Residues used in one study (O15111 1-745): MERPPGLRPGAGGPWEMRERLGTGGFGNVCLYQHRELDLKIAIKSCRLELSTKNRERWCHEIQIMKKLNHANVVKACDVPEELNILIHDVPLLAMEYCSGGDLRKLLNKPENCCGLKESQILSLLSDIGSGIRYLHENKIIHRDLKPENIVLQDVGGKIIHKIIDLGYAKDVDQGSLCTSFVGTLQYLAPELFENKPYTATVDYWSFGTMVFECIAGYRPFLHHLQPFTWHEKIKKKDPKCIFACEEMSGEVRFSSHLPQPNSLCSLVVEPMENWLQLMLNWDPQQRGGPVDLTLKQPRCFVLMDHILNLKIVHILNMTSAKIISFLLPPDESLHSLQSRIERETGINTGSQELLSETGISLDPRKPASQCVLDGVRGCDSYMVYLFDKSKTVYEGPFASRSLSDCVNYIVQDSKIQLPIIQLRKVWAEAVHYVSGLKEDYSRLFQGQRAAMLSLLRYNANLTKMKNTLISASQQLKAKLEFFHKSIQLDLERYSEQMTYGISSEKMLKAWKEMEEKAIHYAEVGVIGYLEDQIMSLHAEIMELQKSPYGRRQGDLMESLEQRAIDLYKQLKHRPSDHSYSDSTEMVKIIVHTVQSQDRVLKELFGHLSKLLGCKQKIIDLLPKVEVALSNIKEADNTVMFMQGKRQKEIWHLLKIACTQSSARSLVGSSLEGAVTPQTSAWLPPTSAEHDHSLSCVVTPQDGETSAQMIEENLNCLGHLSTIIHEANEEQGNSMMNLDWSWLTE

Cc1cnc(NC2CCOCC2)nc1-n1cnc(C(=O)NC(CN)c2cc(F)cc(Cl)c2)c1 (stereo not shown)
remaining activity (enzyme activity, inhibitor, radiometric; 1 µM): 92%

CNCc1ccc(-c2cc(-c3nc(-c4ccc(S(=O)(=O)C(C)C)cc4)cnc3N)on2)cc1
inhibition (enzyme activity, inhibitor; 0.4 µM): 17%

c1ccc(CNc2nc(N3CCOc4ccccc43)nc3c2CCCC3)cc1
inhibition (target engagement in cells, inhibitor, chemoproteomics; 20 mM): 10.8%

Cc1ccc(C(=O)Nc2ccc(CN3CCN(C)CC3)c(C(F)(F)F)c2)cc1C#Cc1cnc2cccnn12
remaining activity (enzyme activity, inhibitor; 23.5 nM): 19%

CCN(CC)CCNC(=O)c1c(C)[nH]c(/C=C2\C(=O)Nc3ccc(F)cc32)c1C
inhibition (enzyme activity, inhibitor; 0.3 µM): -1%

CN(C(=O)c1ccccc1)c1cc(N(C)c2ccc3c(c2)CCc2ccc(C(=O)NCCN4CCOCC4)cc2C3=O)ccc1F
remaining binding (cell-free assay, competition with immobilised ligand; 1 µM): 100%

CSc1nc(C)c(-c2ccnc(Nc3ccc(N4CCOCC4)cc3)c2)[nH]1
inhibition (enzyme activity, inhibitor; 10 µM): 48.8%

CC(C)(C)c1nc(-c2cccc(NS(=O)(=O)c3c(F)cccc3F)c2F)c(-c2ccnc(N)n2)s1
remaining activity (enzyme activity, inhibitor, radiometric; 1 µM): 97%

N#CCCc1ccc2c(c1)-c1[nH]c3ccc([N+](=O)[O-])cc3c1CC(=O)N2
remaining signal (cell-free assay; 0.5 µM): 105%

CCCOc1ccc(OC)c(F)c1C(=O)c1ccc(C(=O)N[C@@H]2CNC[C@H]2NC(=O)c2ccc3[nH]ncc3c2)cc1
remaining activity (enzyme activity, inhibitor; 10 µM): 83%

CC(=O)N1CCC(c2ccc(C(=O)NC3=NCCN3)cc2C(F)(F)F)CC1
remaining binding (cell-free assay, competition with immobilised ligand; 1 µM): 90%

O=C(Nc1cnn(-c2csc(C(=O)NC3COC3)c2)c1)Nc1c(F)cccc1Cl
remaining activity (enzyme activity, inhibitor; 5 µM): 108%

CC(=O)C1=C(C)N(c2cccc(C(F)(F)F)c2)C(=O)N[C@@H]1c1ccc(C#N)nc1
remaining binding (cell-free assay, competition with immobilised ligand; 1 µM): 100%

C#Cc1cccc(Nc2ncnc3cc(OCCOC)c(OCCOC)cc23)c1
remaining signal (cell-free assay; 0.5 µM): 94.2%

C[C@H](NC(=O)c1cnc2n1[C@](C)(Cc1ccc(C#N)cc1)C(=O)N2c1cc(Cl)c(F)c(Cl)c1)C(=O)NC1(c2ccccn2)CC1
remaining binding (cell-free assay, competition with immobilised ligand; 1 µM): 100%

CNC(=O)c1cc(Oc2ccc(NC(=O)Nc3ccc(Cl)c(C(F)(F)F)c3)cc2)ccn1
inhibition (enzyme activity, inhibitor; 0.3 µM): -10%
